GPR7 antag: antagonists of human GPR7 (neuropeptides B/W receptor 1). P48145. GPR7-expressing cells, fluorescence antagonist assay. inhibition, % at 4.4 µM. hit rate 1.1% among 290,000. AID 1861; in the data active = inhibition above about 16%, passing the limit was not always enough;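 note: cells stimulated with the agonist NPW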
TAAR1 antag: antagonists of human TAAR1. inhibition, % at 3 µM. hit rate 1.5% among 360,000. Q96RJ0. CHO RD-HGA16 TAAR1, Fluo-8 calcium fluorescence, antagonist. AID 624466;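 active = inhibition above a per-plate cutoff, the mean inhibition of test compounds on that plate plus 3 SD, cut at about 49% in these data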
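test system = CHO RD-HGA16 cells bearing hTAAR1 | replication = singlicate | controls = DMSO-only wells and EC80 β-PEA-stimulated wells | reagent = EC80 β-phenethylamine stimulus | read-out basis = percent inhibition of PEA-evoked calcium signal, max/basal emission ratio | schedule = seeding 17-24 h prior, 75-min 37 °C, 30-min RT dye loading | signal = kinetic Fluo-8 calcium fluorescence measurement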
MPTP inh: permeability transition pore inhibition; isolated mouse mitochondria, Ca2+ swelling absorbance, 30 min; AID 602449; inhibition, % at 10 µM; hit rate 1.4% among 360,000;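 active = inhibition of 50% or more, scaled per plate between neutral and stimulator controls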
TAAR1 agonist: human TAAR1 agonism | Q96RJ0 | CHO RD-HGA16 TAAR1, Fluo-8 calcium fluorescence; vehicle wells 0%, saturating PEA agonist 100% | hit rate 0.99% among 360,000 | activation, % at 3 µM | AID 624467;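 active = activation above the mean activation of all test compounds in the run plus 3 SD, cut at about 38% in these data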
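Signal – calcium-sensitive Fluo-8 signal, excitation 470-495, emission 515-575 nm · System – RD-HGA16 (CHO) cells co-expressing Gα16 and hTAAR1 · Incubation – 17-24 h seeding, 75 min 37 °C dye, 30 min RT · Compound dosing – 3 µM single concentration · Repeats – no replicates (n 1)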
DAGLB inhibitor: blocks human DAGLB lipase activity | HEK293T DAGLB membrane lysate, EnzChek fluorogenic substrate | inhibition, % at 5.17 µM | hit rate 0.059% among 340,000; in the data active = inhibition above about 34%
Target sequence (Q8NCG7 whole entry, looked up): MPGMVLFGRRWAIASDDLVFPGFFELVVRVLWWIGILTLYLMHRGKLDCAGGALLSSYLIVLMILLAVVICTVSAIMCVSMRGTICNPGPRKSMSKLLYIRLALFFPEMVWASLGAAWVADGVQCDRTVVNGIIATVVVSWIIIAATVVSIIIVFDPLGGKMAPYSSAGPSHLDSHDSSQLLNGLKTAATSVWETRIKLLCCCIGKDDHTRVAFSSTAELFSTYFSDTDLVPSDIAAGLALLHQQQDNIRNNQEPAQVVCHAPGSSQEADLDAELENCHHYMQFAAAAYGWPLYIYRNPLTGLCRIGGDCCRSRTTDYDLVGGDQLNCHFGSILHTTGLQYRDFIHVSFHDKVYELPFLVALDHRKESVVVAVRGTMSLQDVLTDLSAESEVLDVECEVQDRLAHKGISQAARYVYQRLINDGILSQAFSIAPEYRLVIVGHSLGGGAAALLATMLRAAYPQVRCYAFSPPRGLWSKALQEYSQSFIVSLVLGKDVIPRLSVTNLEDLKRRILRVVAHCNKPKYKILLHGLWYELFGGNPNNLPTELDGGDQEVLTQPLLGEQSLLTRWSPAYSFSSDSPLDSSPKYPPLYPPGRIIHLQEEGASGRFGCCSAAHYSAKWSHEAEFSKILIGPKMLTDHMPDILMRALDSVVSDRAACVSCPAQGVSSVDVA
TAAR1 ag confirm: human TAAR1 agonism, confirmed | shares compounds with TAAR1 agonist | CHO RD-HGA16 TAAR1, Fluo-8 calcium fluorescence; scaled: DMSO 0%, maximal phenethylamine 100% | activation, % at 3 µM | hit rate 82% among 2,400 | AID 651783;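 active = activation above a cutoff set at the run's mean compound activation plus 3 SD, cut at about 39% in these data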
Ga16 ag counter: nonselective agonism, TAAR1 counter-screen; shares compounds with TAAR1 agonist; hit rate 50% among 2,400; CHO-Ga16 parental, Fluo-8 calcium fluorescence; normalized to maximal ATP response, DMSO zero; activation, % at 3 µM;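 active = activation above the run cutoff, the mean activation over all tested wells plus 3 SD, cut at about 12% in these data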
TAAR1 desensitize: counter-screen for human TAAR1 agonists: agonists that desensitize TAAR1; inhibition, % at 3 µM; hit rate 46% among 2,400; CHO RD-HGA16 hTAAR1, Fluo-8 calcium, beta-PEA response inhibition; shares compounds with TAAR1 agonist;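 active = inhibition above the run cutoff, the mean inhibition of all test compounds plus 3 SD, cut at about 49% in these data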;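 note: beta-PEA stimulus applied at its EC80; loss of beta-PEA calcium signal after compound pretreatment read as receptor desensitization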
Ga16 antag count: nonselective Ga16 antagonist in TAAR1 agonist counter-screen; shares compounds with TAAR1 agonist; CHO-Ga16 ATP-induced calcium, Fluo-8 fluorescence; inhibition, % at 3 µM; hit rate 39% among 2,400;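 active = inhibition above the plate's mean compound inhibition plus 3 SD, computed per plate, cut at about 22% in these data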
Hits are given with their value; . = inactive; / = no result shown. Rows were chosen to be rich in hits. Some 4% of all compounds tested hit in one or more screens of this group.

SMILES | GPR7 antag | TAAR1 antag | MPTP inh | TAAR1 agonist | DAGLB inhibitor | TAAR1 ag confirm | Ga16 ag counter | TAAR1 desensitize | Ga16 antag count
C[C@@H]1COc2cccc(NCCO)c2S(=O)(=O)N1 | / | . | / | . | / | / | / | / | /
O=C1NC(Cc2ccccc2)c2nc3cc(F)ccc3c(=O)n2-c2cc(Cl)ccc21 (centres undefined) | / | . | / | 72.2 | / | 49.9 | 16.6 | . | .
CSc1ccc(OC2(C)CCN(Cc3ccc4c(c3)OCCO4)C2)cc1 (centres undefined) | / | . | . | . | / | / | / | / | /
O=C(CC1CCCC1)N[C@@H](Cc1cccnc1)C(=O)N1CCC[C@H]1C(=O)NCCc1ccccc1Cl | / | 78.0 | / | 69.5 | / | 87.4 | 13.5 | 89.7 | .
COc1ccc(OCC(=O)N2CCc3ccccc3C2)cc1 | . | / | . | / | . | / | . | / | .
Cc1ccccc1-c1ccc(=O)n(CC(=O)Nc2ccc(C(=O)N3CCCC3)cc2)n1 | . | . | . | . | . | / | / | / | /
Cc1ccc(C(C)NC(=O)/C(C#N)=C\c2c(C)[nH]c3ccccc23)cc1 (centres undefined) | . | . | . | 63 | . | 59 | 33 | . | 39
COc1cccc(-c2cc(C(=O)Nc3cnn(Cc4ccc(F)cc4)c3)no2)c1 | . | . | . | 46.0 | . | . | . | . | 23.2
COCCNc1nc(-c2ccccc2CO)c2sc(-c3ccccc3)cc2n1 | / | / | . | / | / | / | / | / | /
Nc1[nH]c(C(=O)c2ccc(Cl)cc2)c(-c2ccc(Br)cc2)c1C(=O)NCc1ccc(Cl)cc1Cl | / | . | / | . | / | / | / | / | /
CC(C(=O)Nc1cccnc1)c1ccc([N+](=O)[O-])cc1 (centres undefined) | . | . | . | . | . | / | / | / | /
O=C(N/N=C/c1ccccc1)c1ccco1 | . | . | . | . | . | / | / | / | /
COCCNc1ncnc2c1ncn2[C@H]1CN(CCc2ccccc2)C[C@@H](CO)O1 | / | . | . | 46 | / | 48 | . | . | .
Cc1cc(Oc2ccc(Br)cc2)nc(SCC(=O)c2ccccc2)n1 | . | . | . | . | . | / | / | / | /
CCOc1ccc(N/N=C(/C#N)C(N)=O)cc1 | . | . | . | . | . | / | / | / | /
Cc1cc2c(c(=O)o1)[C@@]1(C(=O)N(C)c3ccccc31)C1=C(CC(C)(C)OC1=O)O2 | / | . | / | . | / | / | / | / | /
COc1ccc(NC(=S)NC(=O)Cc2ccccc2)c(OC)c1 | . | . | . | . | . | / | / | / | /
Cc1ccc(-n2nc3c(=O)n(CCCC(=O)NCCc4ccccc4)nc(C)c3c2C)cc1 | . | . | . | 41 | . | . | . | . | .
CC1Sc2ccc(S(=O)(=O)N3CCC(C(=O)NCc4ccc(Cl)cc4)CC3)cc2NC1=O (centres undefined) | . | . | . | . | . | / | / | / | /
Cc1ccc(S(=O)(=O)N2[C@@H](c3ccccc3)C(C(=O)O)=CC[C@H]2c2ccc(Cl)cc2)cc1 | / | . | . | . | . | / | / | / | /
C=CCNC(=O)CSc1nc2ccccc2c(=O)n1CCc1ccc(OC)c(OC)c1 | . | . | . | . | . | / | / | / | /
COc1ccc(NS(=O)(=O)c2cccc(C(=O)NCC3(N4CCOCC4)CCCCC3)c2)cc1 | . | . | . | . | . | / | / | / | /
CC1(C(=O)NS(=O)(=O)c2ccc(F)cc2F)CCN1C(=O)C/C=C/c1ccccc1 (centres undefined) | / | . | . | . | / | / | / | / | /
Cc1ccc(-c2cnc(C(O)c3ccc(Cl)c(Cl)c3)[nH]2)cc1 (centres undefined) | / | . | . | . | / | / | / | / | /
Cc1ccc(S(=O)(=O)Nc2ccc(Cl)cc2O)cc1 | / | . | . | . | / | / | / | / | /
SMILES | GPR7 antag | TAAR1 antag | MPTP inh | TAAR1 agonist | DAGLB inhibitor | TAAR1 ag confirm | Ga16 ag counter | TAAR1 desensitize | Ga16 antag count
CC(C)(C)C1=NN(c2ccc([N+](=O)[O-])cc2)C(c2ccccc2)C1 (centres undefined) | . | . | . | 61.9 | . | . | . | . | .
COc1ccc(C(=O)NC(=S)NNC(=O)c2ccc(C)cc2)cc1 | / | 106.5 | . | 169.7 | . | 157.1 | 123.7 | 105.3 | 70.5
COc1ccc(C(=O)NNC(=S)NC(=O)c2ccc(Cl)cc2)cc1 | / | 106.4 | / | 176.2 | / | 141.2 | 116.7 | 102.1 | 85.7
COc1ccc(CN2C(=O)C(CC(=O)NCc3cccs3)CC(C(=O)N3CCOCC3)=C2C)cc1 (centres undefined) | / | . | . | . | . | / | / | / | /
O=c1cc(Nc2ccc3c(c2)OCO3)[nH]c(=O)n1-c1ccc(Br)cc1 | . | . | . | 48.0 | . | 76.0 | . | . | .
COc1cc(OC)c(-n2cc(-c3ccc(OC)c(OC)c3)[nH]c2=S)cc1Cl | . | . | . | 96 | . | . | . | . | .
NC(Cc1ccc(Cl)cc1)c1csc(NC(=O)NCCc2ccccc2)n1 (centres undefined) | / | 68.2 | . | 74.6 | / | 60.3 | 30.4 | 62.8 | 51.4
CC(=O)N1C(=O)C2(NCC(C)N2)c2ccccc21 (centres undefined) | / | . | . | . | / | / | / | / | /
COc1ccc(-c2cc(C3CCN(CC(O)C(F)(F)F)CC3)[nH]n2)cc1 (centres undefined) | . | . | . | 44.4 | . | 76.7 | . | 54.5 | .
O=C(COc1ccccc1)N(Cc1ccco1)c1ccc(O)cc1 | . | . | . | . | . | / | / | / | /
COc1cccc(CNC(=O)[C@@H]2CCCN2C(=O)[C@H]2CCCCN2C(=O)c2ccccc2C)c1 | / | . | . | . | / | / | / | / | /
COc1ccc(-c2cc(CNc3nc(NC(C)C)nc4cc(-c5ccccc5)sc34)on2)cc1 | / | . | . | . | / | / | / | / | /
Cc1ccc(C(O)c2ncc(-c3ccccc3Cl)[nH]2)cc1F (centres undefined) | / | . | . | . | / | / | / | / | /
COc1ccc(C(=O)COC(=O)c2ccc3c(c2)NC(=O)CS3)c(OC)c1 | / | . | . | . | . | / | / | / | /
COc1cc2c(-c3ccc(O)cc3)nc3c(c(C)nn3-c3ccccc3)c2cc1OC | . | 50.3 | . | 40.5 | . | . | 14.4 | 49.0 | 38.4
CCCOc1c(OC)cccc1C1CC(=O)Nc2cc3c(cc21)OCCO3 (centres undefined) | . | . | . | 39 | . | . | . | . | .
O=C(CC(O)c1ccncc1)c1ccccc1O (centres undefined) | / | . | . | . | . | / | / | / | /
O=C(C[C@@H]1C/C=C\C[C@@H](Cc2ccc(F)cc2)C(=O)OC[C@@H]2CCCN2C1=O)N[C@H](CO)Cc1ccccc1 | / | . | . | . | . | / | / | / | /
CC(C)CC(=O)Nc1nnc(-c2ccco2)s1 | . | . | . | . | . | / | / | / | /
CN(c1ccccc1)S(=O)(=O)CS(=O)(=O)N(C)c1ccccc1 | / | . | . | . | . | / | / | / | /
CC1(c2ccc(Cl)cc2)NC(=O)N(CC(=O)N2CCc3ccccc32)C1=O (centres undefined) | / | 72.7 | . | 96.9 | . | 114.0 | 74.2 | 77.0 | 55.1
O=C(C1CCCCC1)N1C[C@@H](O)[C@H](n2cc(-c3ccc(F)cc3)nn2)C[C@@H]1c1ccccc1 | / | . | . | . | . | / | / | / | /
COC(=O)[C@@]12C[C@@H](CC(=O)NCCc3ccccc3OC)C(=O)N(Cc3ccc4c(c3)OCO4)C1=CCC(C)(C)C2 | / | 51.0 | . | 60.9 | / | 100.3 | . | 58.5 | .
